pEC50, pIC50: −log10 of the molar value.

Consider six molecules from ChEMBL document CHEMBL3808280, “GroEL/ES inhibitors as potential antibiotics” (Bioorg Med Chem Lett, 2016).

Experiment [1] has as its system Acinetobacter baumannii. The experiment in a line: Antibacterial activity against multidrug resistant Acinetobacter baumannii 2208 (ATCC 19606) assessed as reduction in bacterial growth incubated for 6 to 8 hrs. Format: functional. The method, boiled down:
(§1)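 Broth proliferation assay. S. aureus and MRSA grown in ATCC Medium 18, other pathogens in Brain Heart Infusion. Stagnant incubation at 37°C under breathable seal. OD600 read at mid-log (6-8 h) and corrected with bacteria-free baseline plates. EC50 by variable-slope nonlinear fit, at least triplicate.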

Experiment [2] has as its system Enterococcus faecium. The experiment in a line: Antibacterial activity against multidrug resistant Enterococcus faecium NCTC 7171 (ATCC 19434) assessed as reduction in bacterial growth incubated for 6 to 8 hrs. The class given is functional, organism-based. Put shortly: as §1
In experiment [3] the test system is Enterobacter cloacae. In words: Antibacterial activity against multidrug resistant Enterobacter cloacae subsp. cloacae CDC 442-68 (ATCC 13047) assessed as reduction in bacterial growth incubated for 6 to 8 hrs. Format: functional, organism-based. Put shortly:
as §1

In experiment [4] the test system is Staphylococcus aureus. The experiment in a line: Antibacterial activity against methicillin resistant Staphylococcus aureus subsp. aureus HPV107 (ATCC BAA-44) assessed as reduction in bacterial growth incubated for 6 to 8 hrs. Format: functional, organism-based. Put shortly: as §1
The test system of experiment [5] is Klebsiella pneumoniae subsp. pneumoniae. In words: Antibacterial activity against multidrug resistant Klebsiella pneumoniae subsp. pneumoniae NCTC 9633 (ATCC 13883) assessed as reduction in bacterial growth incubated for 6 to 8 hrs. The class given is functional, organism-based. The method, boiled down: as §1
The subject of experiment [6] is Pseudomonas aeruginosa. The experiment in a line: Antibacterial activity against multidrug resistant Pseudomonas aeruginosa NCTC 10332 (ATCC 10145) assessed as reduction in bacterial growth incubated for 6 to 8 hrs. Format: functional, organism-based. The method, boiled down: as §1
In experiment [7] the test system is Staphylococcus aureus. In words: Antibacterial activity against methicillin susceptible Staphylococcus aureus subsp. aureus Seattle 1945 (ATCC 25923) assessed as reduction in bacterial growth incubated for 6 to 8 hrs.
The target in experiment [8] is T1, E. coli GroEL/ES (Escherichia coli, UniProt P0A6F5). In words: Inhibition of Escherichia coli GroEL/GroES using Escherichia coli GroEL expressed in Escherichia coli DH5alpha cells and Escherichia coli GroES expressed in Escherichia coli BL21(DE3) cells assessed as reduction in pig heart native refolded MDH-mediated NADH production by micro plate reader analysis. The method, boiled down:
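Native MDH counter-screen. GroEL/ES-dMDH refolding run 60 min at 37°C, then EDTA-quenched without compound. IC50 averaged from at least triplicate.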

Experiment [9] concerns Escherichia coli. In words: Antibacterial activity against acrB-deficient Escherichia coli MC4100 assessed as reduction in bacterial growth incubated for 6 to 8 hrs. Format: functional, organism-based.
Experiment [10] has as its system Bacillus subtilis. The experiment in a line: Antibacterial activity against Bacillus subtilis 168 assessed as reduction in bacterial growth incubated for 6 to 8 hrs. The class given is functional, organism-based. To be noted: subsp. subtilis str. 168.
In experiment [11] the target is T2, HSP60/HSP10 (Homo sapiens, UniProt P10809). In words: Inhibition of human HSP60/HSP10 expressed in Escherichia coli Rosetta2(DE3) cells assessed as inhibition of denatured pig heart MDH refolding by measuring reduction in NADH production incubated for 60 mins by micro plate reader analysis. The method, boiled down: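 Pig heart MDH was denatured in guanidine-HCl (dMDH) and complexed with HSP60, then HSP10, in Tris pH 7.4/KCl/MgCl2/DTT buffer. EDTA quench (100 mM final); refolded MDH activity was followed with mesoxalate/NADH at 340 nm.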
T2 sequence (P10809 whole entry): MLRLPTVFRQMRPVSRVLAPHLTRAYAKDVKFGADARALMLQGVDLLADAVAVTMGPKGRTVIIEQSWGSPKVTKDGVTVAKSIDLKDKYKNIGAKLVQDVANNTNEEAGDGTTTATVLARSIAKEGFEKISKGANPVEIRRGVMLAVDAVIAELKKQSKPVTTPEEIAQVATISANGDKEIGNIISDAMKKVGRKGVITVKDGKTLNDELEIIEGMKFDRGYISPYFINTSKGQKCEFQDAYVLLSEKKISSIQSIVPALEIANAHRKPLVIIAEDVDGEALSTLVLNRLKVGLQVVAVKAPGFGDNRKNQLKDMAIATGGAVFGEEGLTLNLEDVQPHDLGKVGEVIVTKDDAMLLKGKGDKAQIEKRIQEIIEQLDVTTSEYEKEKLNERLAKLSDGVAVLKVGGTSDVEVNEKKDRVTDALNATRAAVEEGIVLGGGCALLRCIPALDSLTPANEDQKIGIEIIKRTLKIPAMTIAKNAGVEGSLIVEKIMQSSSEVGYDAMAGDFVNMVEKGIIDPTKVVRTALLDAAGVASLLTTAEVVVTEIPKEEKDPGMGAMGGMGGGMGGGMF
T2 sequence (P61604 whole entry, further chain): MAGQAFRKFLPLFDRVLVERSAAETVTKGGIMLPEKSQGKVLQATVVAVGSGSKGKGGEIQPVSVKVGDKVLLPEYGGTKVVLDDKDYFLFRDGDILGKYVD

The test system of experiment [12] is Escherichia coli. In words: Antibacterial activity against Escherichia coli SM101 assessed as reduction in bacterial growth incubated for 12 hrs by UV-Vis spectrophotometric analysis. The class given is functional, organism-based. To be noted: SM101, 12 h.
In experiment [13] the target is T1, E. coli GroEL/ES. In words: Inhibition of Escherichia coli GroEL/GroES using Escherichia coli GroEL expressed in Escherichia coli DH5alpha cells and Escherichia coli GroES expressed in Escherichia coli BL21(DE3) cells assessed as inhibition of denatured pig heart MDH refolding by measuring reduction in NADH production incubated for 60 mins by micro plate reader analysis. The method, boiled down:
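Denatured MDH (guanidine-HCl/DTT, 30 min RT) bound to GroEL with GroES in Tris pH 7.4, KCl, MgCl2, DTT buffer. 60 min at 37°C, EDTA quench to 100 mM. Refolded MDH activity read with mesoxalate/NADH at 340 nm. Log-averaged IC50 from replicates.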

The target of experiment [14] is T1, E. coli GroEL/ES. In words: Inhibition of Escherichia coli GroEL/GroES using Escherichia coli GroEL expressed in Escherichia coli DH5alpha cells and Escherichia coli GroES expressed in Escherichia coli BL21(DE3) cells assessed as inhibition of denatured rhodanese refolding by measuring reduction in thiocyanate production incubated for 60 mins by micro plate reader analysis. Put shortly:
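Urea-denatured rhodanese bound to GroEL/GroES in folding buffer containing thiosulfate. After 60 min at 37°C, thiocyanate reaction (KCN, thiosulfate, phosphate) run, then formaldehyde quench and ferric nitrate added. Fe(SCN)3 read at 460 nm after 15 min RT, with protein-free baseline plates.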

Experiment [15] concerns Escherichia coli. In words: Antibacterial activity against Escherichia coli DH5alpha assessed as reduction in bacterial growth incubated for 6 to 8 hrs. Format: functional, organism-based. The settings on record: DH5[alpha].
Experiment [16] concerns the target T2, HSP60/HSP10. In words: Inhibition of human HSP60/HSP10 expressed in Escherichia coli Rosetta2(DE3) cells assessed as reduction in denatured pig heart MDH ATPase activity by malachite green dye based assay.
Experiment [17] relates to HEK293. The experiment in a line: Cytotoxicity against HEK293 cells assessed as reduction in cell viability after 48 hrs by alamar blue assay. The class given is cell-based. The settings on record: Homo sapiens, HEK293, 48 h.
The nature of experiment [18]: Cytotoxicity against human THLE3 cells assessed as reduction in cell viability after 48 hrs by alamar blue assay. Format: cell-based. To be noted: THLE3, 48 h.

T1 sequence (P0A6F5 whole entry, looked up): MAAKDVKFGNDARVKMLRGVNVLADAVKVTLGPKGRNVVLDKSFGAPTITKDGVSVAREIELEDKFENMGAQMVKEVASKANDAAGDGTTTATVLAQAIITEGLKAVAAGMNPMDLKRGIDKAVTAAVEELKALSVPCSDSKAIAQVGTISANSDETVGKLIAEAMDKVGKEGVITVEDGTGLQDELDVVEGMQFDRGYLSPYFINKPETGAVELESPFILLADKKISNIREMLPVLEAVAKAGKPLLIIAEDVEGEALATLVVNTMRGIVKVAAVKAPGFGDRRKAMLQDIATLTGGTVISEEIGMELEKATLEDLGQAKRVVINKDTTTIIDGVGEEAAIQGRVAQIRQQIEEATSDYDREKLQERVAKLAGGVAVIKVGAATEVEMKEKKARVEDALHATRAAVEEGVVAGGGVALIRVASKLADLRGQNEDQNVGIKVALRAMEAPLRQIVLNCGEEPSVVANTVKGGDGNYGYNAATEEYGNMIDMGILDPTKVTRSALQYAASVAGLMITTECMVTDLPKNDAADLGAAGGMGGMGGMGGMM

For the molecule `CCCCCCCCCC(=O)N[C@@H](Cc1c[nH]c2ccccc12)C(=O)N[C@@H](CC(N)=O)C(=O)N[C@@H](CC(=O)O)C(=O)N[C@@H]1C(=O)NCC(=O)N[C@@H](CCCN)C(=O)N[C@@H](CC(=O)O)C(=O)N[C@H](C)C(=O)N[C@@H](CC(=O)O)C(=O)NCC(=O)N[C@H](CO)C(=O)N[C@@H]([C@H](C)CC(=O)O)C(=O)N[C@@H](CC(=O)c2ccccc2N)C(=O)O[C@@H]1C` [DAPTOMYCIN], the negative logarithm of the EC50 (pEC50) is under 4.00 in experiment [1]; 4.48 in experiment [2]; under 4.00 in experiment [3]; 5.24 in experiment [4]; under 4.00 in experiment [5]; under 4.00 in experiment [6]. Moreover, the pEC50 in experiment [7] is 5.24.

As to `CN(C)c1ccc(O)c2c1C[C@H]1C[C@H]3[C@H](N(C)C)C(O)=C(C(N)=O)C(=O)[C@@]3(O)C(O)=C1C2=O` [MINOCYCLINE], the negative-log EC50 (pEC50) was over 7.30 in experiment [1]; over 7.30 in [2]; 5.82 in experiment [3]; 6.46 in [4]; 6.15 in experiment [5]; 5.62 in experiment [6]. Also, the negative-log EC50 (pEC50) in [7] was over 7.30.

As for `O=C(N[C@H](CO)[C@H](O)c1ccc([N+](=O)[O-])cc1)C(Cl)Cl` [CHLORAMPHENICOL], the pEC50 in experiment [1] is 4.19; in experiment [2], 5.68; in experiment [3], 5.66; in [4], 5.64; in [5], 5.85; in [6], 4.80. In [7], the negative-log EC50 (pEC50) was 5.66.

`CC1(C)S[C@@H]2[C@H](NC(=O)[C@H](N)c3ccccc3)C(=O)N2[C@H]1C(=O)O` [AMPICILLIN]: the pEC50 in [1] was 5.60; in [2], 6.20; in [3], under 4.00; in [4], 4.12; in experiment [5] it was 4.05; in experiment [6], 4.57. For the same molecule, the pEC50 in [7] is 7.23.

Regarding `NC[C@H]1O[C@H](O[C@H]2[C@H](O)[C@@H](O[C@H]3O[C@H](CO)[C@@H](O)[C@H](N)[C@H]3O)[C@H](N)C[C@@H]2N)[C@H](O)[C@@H](O)[C@@H]1O` [KANAMYCIN], the negative logarithm of the EC50 (pEC50) was 4.80 in experiment [1]; under 4.00 in experiment [2]; 4.43 in [3]; under 4.00 in experiment [4]; 4.35 in [5]; 4.60 in [6]. For the same molecule, the negative-log EC50 (pEC50) in [7] was 5.09.

`COc1cc(/C=C2/C(=N)N3N=C(CC(C)C)SC3=NC2=O)ccc1OC(=O)c1ccc(F)cc1`: the negative logarithm of the EC50 (pEC50) is under 4.00 in [1]; under 4.00 in experiment [2]; under 4.00 in experiment [3]; under 4.00 in experiment [9]; 4.89 in experiment [10]; under 4.00 in experiment [4]. Moreover, the pEC50 is 4.60 in experiment [12]; under 4.00 in [5]; under 4.00 in experiment [6]; under 4.00 in experiment [15]; under 4.00 in experiment [7]; under 4.00 in [17]. Moreover, the pEC50 in experiment [18] is under 4.00. Moreover, the negative-log IC50 (pIC50) was under 4.20 in experiment [8]; 4.59 in experiment [11]; 4.62 in experiment [13]; 4.60 in [14]; under 3.60 in experiment [16].
